Published values of several laboratories.
Compare with care: the assays were run in different laboratories.
Effect on: cell growth or viability

SMILES | cell line | test | setting | quantity | value
CC#CC(=O)N1CC[C@@H](n2cc(-c3ccc(Oc4c(F)cccc4F)cc3)c3c(N)n[nH]c(=O)c32)C1 | DOHH-2 | ATP luminescence | 72 h | GI50 | 8.58 µM
COc1ccc2occ(/C=C/c3cc(OC)c(OC)c(OC)c3)c(=O)c2c1 | HSC-2 | MTT | 23 h | CC50 | 4.2 µM
Cc1ccc(C(=O)NCc2ccsc2)cc1C#Cc1cn(CCN(C)C)c2ncnc(N)c12 | 32D |  |  | GI50 | > 1 µM
COc1ccc(C=NNC(=O)c2sc(Nc3ccccc3)c(C(=O)Nc3ccc(OC)cc3)c2NC(C)=O)cc1 | HCT-116 | SRB | 1 µM, 48 h | viability | 59.4%
COC(=O)c1c(C)ncn1CC(c1c[nH]c2ccc(C)cc12)c1c[nH]c2ccc(C)cc12 | DH82 | MTS | 20 µM, 24 h | inhibition | 11.3%
CC(C)Cc1nn(C)c(=O)c2c(SCCCO)n(Cc3cnc(NCCCCCN)c4ccccc34)cc12 | Raji | MTT | 96 h | EC50 | 0.024 µM
CCOC(=O)c1c(C)ncn1CC(c1cn(C)c2ccc([N+](=O)[O-])cc12)c1cn(C)c2ccc([N+](=O)[O-])cc12 | DH82 | MTS | 20 µM, 24 h | inhibition | 20.5%
COc1ccc(NC(=O)c2c(Nc3ccccc3)sc(C(=O)NN=Cc3ccccc3)c2NC(C)=O)cc1 | HCT-116 | SRB | 1 nM, 48 h | viability | 101%
Cc1cn(CC(c2cn(C)c3ccccc23)c2cn(C)c3ccccc23)nn1 | DH82 | MTS | 20 µM, 24 h | inhibition | 17.9%
COc1ccc(NC(=O)c2c(Nc3ccccc3)sc(C#N)c2NC(=O)CNc2ccc(Br)cc2)cc1 | HCT-116 | SRB | 0.1 µM, 48 h | viability | 80.6%
Clc1ccccc1-c1ccc(CNCC2(N3CCCC3)COC2)o1 | U-87 MG |  | 30 µM, 48 h | viability | 63.6%
COc1ccc(NC(=O)c2c(Nc3ccccc3)sc(C#N)c2NC(=O)CNc2ccccc2)cc1 | HCT-116 | SRB | 10 µM, 48 h | viability | 87.2%
COc1cccc(Oc2ccccc2NC(=O)CNC(=O)c2cccc3ccccc23)c1 | EKVX | SRB | 48 h | GI50 | 1.29 µM
Cn1nnc2c(C(N)=O)ncn2c1=O | AGS |  |  | EC50 | 310 µM
CCc1ncn(CC(c2c[nH]c3ccc(C)cc23)c2c[nH]c3ccc(C)cc23)c1C(=O)OC | DH82 | MTS | 20 µM, 24 h | inhibition | 6.1%
CCn1c(=O)c(-c2cc(NC(=O)Nc3ccccc3)c(F)cc2Br)cc2cnc(NC)cc21 | 32D |  |  | GI50 | > 3 µM
COc1ccc(-c2ccc(-c3ccc(C(=N)N)nc3)s2)cc1Cl | EKVX | SRB |  | GI50 | 1.79 µM
COc1ccc(NC(=O)c2c(Nc3ccccc3)sc(C#N)c2NC(=O)CNc2ccccc2Cl)cc1 | HCT-116 | SRB | 10 µM, 48 h | viability | 62.9%
COCCn1cc(C#Cc2cc(C(=O)NCc3ccsc3)ccc2C)c2c(N)ncnc21 | 32D |  |  | GI50 | > 3 µM
COc1ccc2occ(/C=C/c3ccc(O)cc3)c(=O)c2c1 | HSC-2 | MTT | 6.7 h | CC50 | 9.5 µM
Cc1cccc2cc(CNCC3(N4CCCC4)COC3)cnc12 | U-87 MG |  | 30 µM, 48 h | viability | 97.7%
COc1ccc(-c2ccc(-c3ccc(C(=N)N)nc3)s2)cc1 | EKVX | SRB |  | GI50 | 1.7 µM
COc1ccc(NC(=O)c2c(Nc3ccccc3)sc(C(=O)NN=Cc3ccc(Cl)cc3)c2NC(C)=O)cc1 | HCT-116 | SRB | 10 µM, 48 h | viability | 61.3%
CC(C)Cc1nn(C)c(=O)c2c(SCCCO)n(Cc3ccc(NCCCCCN)nc3)cc12 | Raji | MTT | 96 h | EC50 | 0.52 µM
COc1ccc(NC(=O)c2c(Nc3ccccc3)sc(C(=O)NN=Cc3ccc(C)cc3)c2NC(C)=O)cc1 | HCT-116 | SRB | 100 µM, 48 h | viability | 76.1%
COc1ccc(/C=C/c2coc3ccc(OC)cc3c2=O)cc1 | HSC-2 | MTT | 23 h | CC50 | 2.6 µM
COc1ccc(NC(=O)c2c(Nc3ccccc3)sc(C#N)c2NC(=O)CNc2ccccc2[N+](=O)[O-])cc1 | HCT-116 | SRB | 10 nM, 48 h | viability | 90.4%
CC(C)Cc1nn(C)c(=O)c2c(SCCCO)n(Cc3ccc(Cl)nc3)cc12 | Raji | MTT | 96 h | EC50 | 1 µM
